BindingDB's records for doi:10.1021/jm000929u (Universidad Complutense, 2001)

What follows are molecules tested against T1, 5-hydroxytryptamine receptor 1A (Rattus norvegicus, UniProt P19327) (assay: In vitro binding affinity towards 5-hydroxytryptamine 1A receptor was determined using radioligand [3H]-8-OH-DPAT).
T1 sequence (P19327 whole entry): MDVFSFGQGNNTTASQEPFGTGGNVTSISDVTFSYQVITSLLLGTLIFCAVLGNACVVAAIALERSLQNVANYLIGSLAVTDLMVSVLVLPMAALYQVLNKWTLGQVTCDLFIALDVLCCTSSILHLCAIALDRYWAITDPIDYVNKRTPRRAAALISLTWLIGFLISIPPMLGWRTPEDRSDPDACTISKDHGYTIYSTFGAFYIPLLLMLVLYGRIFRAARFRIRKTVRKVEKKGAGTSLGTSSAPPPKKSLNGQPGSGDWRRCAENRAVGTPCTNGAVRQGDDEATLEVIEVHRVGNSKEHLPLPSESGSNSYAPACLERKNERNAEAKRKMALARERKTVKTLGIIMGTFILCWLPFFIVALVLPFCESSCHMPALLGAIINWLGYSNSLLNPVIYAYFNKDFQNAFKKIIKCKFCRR
Summary of the method: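 Rat (male Sprague-Dawley) cerebral cortex membranes, about 1 mg protein, incubated 15 min at 37 °C with 0.6 nM [3H]8-OH-DPAT plus competitor in 50 mM Tris-HCl with 10 nM clonidine and 30 nM prazosin, pH 7.4. Nonspecific binding with 10 µM 5-HT. Triplicates; GF/B filtration, scintillation counting; IC50 curve fit, Ki by Cheng-Prusoff; 2-4 experiments.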

Compound | Ki
N#Cc1ccccc1N1CCN(CCCn2c(O)c3n(c2=O)CCCC3)CC1 | 33 nM
CCCNC(=O)c1ccccc1N1CCN(CCCn2c(O)c3n(c2=O)CCC3)CC1 | > 1000 nM

Second part, the molecule after the results:

Ki | Compound
> 1000 nM | Nc1cccc(N2CCN(CCCn3c(O)c4n(c3=O)CCC4)CC2)c1
> 1000 nM | CC(C)C(=O)Nc1cccc(N2CCN(CCCn3c(O)c4n(c3=O)CCCC4)CC2)c1
33 nM | O=c1n(CCCN2CCN(c3cccc(Br)c3)CC2)c(O)c2n1CCC2
